ChEMBL document CHEMBL4715759, “Synthesis, biological evaluation and molecular modeling study of thiadiazolo[3,2-a][1,3]diazepine analogues of HIE-124 as a new class of short acting hypnotics” (Eur J Med Chem, 2016)
Activity calls are given as the source filed them. No cut-off for these calls is given here.

Columns and labels:
[1] = tested on: Mus musculus; experiment: Hypnotic activity in mouse assessed as duration of sleep time at 0.03 mmol/Kg, ip in presence of 0.06 mmole/kg thiopenetal by righting reflex; type: functional
Method in brief: (§1)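 Mice received a test compound (0.03–0.06 mmol/kg) together with thiopental sodium (0.06 mmol/kg), both i.p. Vehicle was DMSO (up to 1 ml/kg), or 0.25% aqueous sodium carboxymethylcellulose suspension for larger doses (up to 10 ml/kg). Each mouse was kept under a 30-cm glass funnel and watched visually and on video. Sleep onset was timed. Duration ended when the righting reflex was regained 3 times within one minute. n=6.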

[2] = Therapeutic Index, ratio of LD50 of Toxicity in iv dosed mouse to minimum effective hypnotic dose in mouse; type: organism-based; settings: in vivo, read-out: TI
[3] = tested on: Mus musculus; experiment: Hypnotic activity in mouse assessed as onset of sleep time at 0.4 mmol/Kg, ip by righting reflex; type: functional
Method in brief: (§2)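 Mice were first checked for an intact righting reflex. Single i.p. doses of 0.2–2 mmol/kg were given in DMSO (up to 1 ml/kg), or as a 0.25% aqueous carboxymethylcellulose suspension (up to 10 ml/kg) for larger doses, with vehicle controls. Each mouse was placed under a 30-cm glass funnel and monitored visually and by video. Onset of sleep was timed. Duration ended at regain of the righting reflex 3 times within 1 min. Minimal effective dose recorded; n=6.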

[4] = tested on: Mus musculus; experiment: Hypnotic activity in mouse assessed as onset of sleep time at 0.03 mmol/Kg, ip in presence of 0.06 mmole/kg thiopenetal by righting reflex; type: functional; method in brief: as §1
[5] = tested on: Mus musculus; experiment: Hypnotic activity in mouse assessed as duration of sleep time at 0.4 mmol/Kg, ip by righting reflex; type: functional; method in brief: as §2
[6] = tested on: Mus musculus; experiment: Hypnotic activity in mouse assessed as onset of sleep time at 1 mmol/Kg, ip by righting reflex; type: functional; method in brief: as §2
[7] = tested on: Mus musculus; experiment: Hypnotic activity in mouse assessed as duration of sleep time at 1 mmol/Kg, ip by righting reflex; type: functional; method in brief: as §2
[8] = tested on: Mus musculus; experiment: Hypnotic activity in mouse assessed as onset of sleep time at 0.8 mmol/Kg, ip by righting reflex; type: functional; method in brief: as §2
[9] = tested on: Mus musculus; experiment: Hypnotic activity in mouse assessed as duration of sleep time at 0.8 mmol/Kg, ip by righting reflex; type: functional; method in brief: as §2
[10] = tested on: Mus musculus; experiment: Hypnotic activity in mouse assessed as duration of sleep time at 0.05 mmol/Kg, ip in presence of 0.06 mmole/kg thiopenetal by righting reflex; type: functional; method in brief: as §1
[11] = tested on: Mus musculus; experiment: Hypnotic activity in mouse assessed as onset of sleep time at 0.05 mmol/Kg, ip in presence of 0.06 mmole/kg thiopenetal by righting reflex; type: functional; method in brief: as §1
[12] = tested on: Mus musculus; experiment: Hypnotic activity in mouse assessed as duration of sleep time at 0.06 mmol/Kg, ip in presence of 0.06 mmole/kg thiopenetal by righting reflex; type: functional; method in brief: as §1
[13] = tested on: Mus musculus; experiment: Hypnotic activity in mouse assessed as onset of sleep time at 0.06 mmol/Kg, ip in presence of 0.06 mmole/kg thiopenetal by righting reflex; type: functional; method in brief: as §1
[14] = tested on: Mus musculus; experiment: Hypnotic activity in mouse assessed as onset of sleep time at 0.2 mmol/Kg, ip by righting reflex; type: functional
Method in brief: (§3)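 Mice screened for intact righting reflex, then dosed i.p. (0.2–2 mmol/kg range; DMSO up to 1 ml/kg, or larger doses suspended in 0.25% aqueous Na-CMC up to 10 ml/kg). Each mouse was held under a 30-cm glass funnel and monitored visually and by video. Onset was recorded at loss of righting reflex. Sleep ended when the reflex was regained 3 times within one minute. n=6.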

[15] = tested on: Mus musculus; experiment: Hypnotic activity in mouse assessed as duration of sleep time at 0.2 mmol/Kg, ip by righting reflex; type: functional; method in brief: as §3
[16] = tested on: Mus musculus; experiment: Hypnotic activity in mouse assessed as onset of sleep time at 1.6 mmol/Kg, ip by righting reflex; type: functional; method in brief: as §2
[17] = tested on: Mus musculus; experiment: Hypnotic activity in mouse assessed as duration of sleep time at 1.6 mmol/Kg, ip by righting reflex; type: functional, organism-based; method in brief: as §2

O=C1CCCN2N=C(c3ccc(Br)cc3)SC2=N1
Time [1]: 75 min | selectivity ratio [2]: 1.5 | Time [3]: 43.4 min | Time [4]: 3.1 min | Activity [5]: inactive

CC1=NN2CCCC(=O)N=C2S1
selectivity ratio [2]: 3.55 | Time [6]: 25 min | Time [7]: 6 min

O=C1CCCN2N=C(C(F)(F)F)SC2=N1
Time [8]: 14 min | Time [9]: 14 min | selectivity ratio [2]: 3.32

O=C1CCCN2N=C(c3ccccc3)SC2=N1
Time [10]: 5 min | Time [11]: 15 min | selectivity ratio [2]: 6.62 | Time [3]: 6.4 min | Time [5]: 94.8 min | Time [12]: 62.5 min | Time [13]: 7.5 min

CCCC(C)C1(CC)C(=O)[N-]C(=S)NC1=O.[Na+] (centres undefined) [THIOPENTAL SODIUM]
selectivity ratio [2]: 6.1 | Time [14]: 2 min | Time [15]: 45 min

Cc1ccc(C2=NN3CCCC(=O)N=C3S2)cc1
selectivity ratio [2]: 1.25 | Time [16]: 20 min | Activity [17]: inactive
